{"source": "ChEMBL document CHEMBL1152757", "about": "“Stereoselective synthesis and biological evaluation of syn-1-amino-3-[18F]fluorocyclobutyl-1-carboxylic acid as a potential positron emission tomography brain tumor imaging agent” (Bioorg Med Chem, 2009)", "key": {"Pancreas [1]": {"test_system": "Pancreas", "test": "Biodistribution in pancreas of rat 9L cells implanted Fischer rat at 15 to 30 uCi, iv after 60 mins by gamma-counter", "type": "ADME, organism-based", "details": "in vivo, 1 h", "summary_of_the_method": "(§1)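 Male Fischer 344 rats (125-175 g) implanted intracranially by stereotactic injection of 5 × 10^4 9L gliosarcoma cells. Used 10-12 days after implantation. Tracer given into the tail vein at 15-30 µCi in 0.1-0.3 mL sterile saline. Groups of 4 were sacrificed at 15, 30, 60 and 120 min. Tissues were weighed and gamma-counted against dose standards, and counts decay-corrected to %ID/g (mean ± SD). One-way ANOVA.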"}, "Blood [2]": {"test_system": "Blood", "test": "Biodistribution in blood of rat 9L cells implanted Fischer rat at 15 to 30 uCi, iv after 120 mins by gamma-counter", "type": "ADME, organism-based", "details": "in vivo, 2 h", "summary_of_the_method": "as §1"}, "Lung [3]": {"test_system": "Lung", "test": "Biodistribution in lung of rat 9L cells implanted Fischer rat at 15 to 30 uCi, iv after 60 mins by gamma-counter", "type": "ADME, organism-based", "details": "in vivo, 1 h", "summary_of_the_method": "as §1"}, "[4]": {"test": "Biodistribution in tumor of rat 9L cells implanted Fischer rat at 15 to 30 uCi, iv after 15 mins by gamma-counter", "type": "ADME, organism-based, Neoplasm", "details": "in vivo, 0.25 h", "summary_of_the_method": "as §1"}, "Muscle tissue [5]": {"test_system": "Muscle tissue", "test": "Biodistribution in muscle of rat 9L cells implanted Fischer rat at 15 to 30 uCi, iv after 15 mins by gamma-counter", "type": "ADME, organism-based", "details": "in vivo, 0.25 h", "summary_of_the_method": "as §1"}, "[6]": {"test": "Biodistribution in tumor of rat 9L cells implanted Fischer rat at 15 to 30 uCi, iv after 30 mins by gamma-counter", "type": "ADME, organism-based, Neoplasm", "details": "in vivo, 0.5 h", "summary_of_the_method": "as §1"}, "Spleen [7]": {"test_system": "Spleen", "test": "Biodistribution in spleen of rat 9L cells implanted Fischer rat at 15 to 30 uCi, iv after 120 mins by gamma-counter", "type": "ADME, organism-based", "details": "in vivo, 2 h", "summary_of_the_method": "as §1"}, "[8]": {"test": "Ratio of drug level from tumor to brain of rat 9L cells implanted Fischer rat at 15 to 30 uCi, iv after 15 mins by gamma-counter", "type": "ADME, organism-based", "details": "in vivo, 0.25 h", "summary_of_the_method": "(§2)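 Male Fischer 344 rats (125-175 g) received intracranial implants of 9L cells (5 × 10^4 cells) and were used 10-12 days later. Tracer was given by tail vein at 15-30 µCi in 0.1-0.3 mL sterile saline. Groups of 4 were killed at each time point. Tissues were weighed and gamma counted against dose standards with decay correction, giving %ID/g (mean). The ratio is tumor %ID/g over normal brain %ID/g.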"}, "9L": {"test_system": "9L", "test": "Drug uptake in rat 9L cells assessed as intracellular accumulation after 30 mins measured per 5 x 10^5 cells by gamma-counter", "type": "ADME, cell-based", "details": "0.5 h", "summary_of_the_method": "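9L cells were grown in DMEM with 10% FCS and penicillin/streptomycin, then trypsinized and washed twice in HBSS. About 5 × 10^5 cells received 5 µCi tracer in amino acid-free HBSS for 30 min at 37 °C, without or with 10 mM BCH (L-type inhibitor). Cells were centrifuged and rinsed twice with ice-cold HBSS, then gamma-counted with decay correction. Uptake expressed as % of standard per 5 × 10^5 cells. Triplicates, 1-way ANOVA.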"}, "[9]": {"test": "Ratio of drug level from tumor to brain of rat 9L cells implanted Fischer rat at 15 to 30 uCi, iv after 60 mins by gamma-counter", "type": "ADME, organism-based", "details": "in vivo, 1 h", "summary_of_the_method": "as §2"}, "Brain [10]": {"test_system": "Brain", "test": "Biodistribution in brain of rat 9L cells implanted Fischer rat at 15 to 30 uCi, iv after 30 mins by gamma-counter", "type": "ADME, organism-based", "details": "in vivo, 0.5 h", "summary_of_the_method": "as §1"}, "Liver [11]": {"test_system": "Liver", "test": "Biodistribution in liver of rat 9L cells implanted Fischer rat at 15 to 30 uCi, iv after 60 mins by gamma-counter", "type": "ADME, organism-based", "details": "in vivo, 1 h", "summary_of_the_method": "as §1"}, "Kidney [12]": {"test_system": "Kidney", "test": "Biodistribution in kidney of rat 9L cells implanted Fischer rat at 15 to 30 uCi, iv after 15 mins by gamma-counter", "type": "ADME, organism-based", "details": "in vivo, 0.25 h", "summary_of_the_method": "as §1"}, "Bone [13]": {"test_system": "Bone", "test": "Biodistribution in bone of rat 9L cells implanted Fischer rat at 15 to 30 uCi, iv after 60 mins by gamma-counter", "type": "ADME, organism-based, Bone element", "details": "in vivo, 1 h", "summary_of_the_method": "as §1"}, "Heart": {"test_system": "Heart", "test": "Biodistribution in heart of rat 9L cells implanted Fischer rat at 15 to 30 uCi, iv after 60 mins by gamma-counter", "type": "ADME, organism-based", "details": "in vivo, 1 h", "summary_of_the_method": "as §1"}, "Muscle tissue [14]": {"test_system": "Muscle tissue", "test": "Biodistribution in muscle of rat 9L cells implanted Fischer rat at 15 to 30 uCi, iv after 120 mins by gamma-counter", "type": "ADME, organism-based", "details": "in vivo, 2 h", "summary_of_the_method": "as §1"}, "Pancreas [15]": {"test_system": "Pancreas", "test": "Biodistribution in pancreas of rat 9L cells implanted Fischer rat at 15 to 30 uCi, iv after 30 mins by gamma-counter", "type": "ADME, organism-based", "details": "in vivo, 0.5 h", "summary_of_the_method": "as §1"}, "Lung [16]": {"test_system": "Lung", "test": "Biodistribution in lung of rat 9L cells implanted Fischer rat at 15 to 30 uCi, iv after 30 mins by gamma-counter", "type": "ADME, organism-based", "details": "in vivo, 0.5 h", "summary_of_the_method": "as §1"}, "Lung [17]": {"test_system": "Lung", "test": "Biodistribution in lung of rat 9L cells implanted Fischer rat at 15 to 30 uCi, iv after 15 mins by gamma-counter", "type": "ADME, organism-based", "details": "in vivo, 0.25 h", "summary_of_the_method": "as §1"}, "Blood [18]": {"test_system": "Blood", "test": "Biodistribution in blood of rat 9L cells implanted Fischer rat at 15 to 30 uCi, iv after 15 mins by gamma-counter", "type": "ADME, organism-based", "details": "in vivo, 0.25 h", "summary_of_the_method": "as §1"}, "Kidney [19]": {"test_system": "Kidney", "test": "Biodistribution in kidney of rat 9L cells implanted Fischer rat at 15 to 30 uCi, iv after 30 mins by gamma-counter", "type": "ADME, organism-based", "details": "in vivo, 0.5 h", "summary_of_the_method": "as §1"}, "Bone [20]": {"test_system": "Bone", "test": "Biodistribution in bone of rat 9L cells implanted Fischer rat at 15 to 30 uCi, iv after 15 mins by gamma-counter", "type": "ADME, organism-based, Bone element", "details": "in vivo, 0.25 h", "summary_of_the_method": "as §1"}, "Kidney [21]": {"test_system": "Kidney", "test": "Biodistribution in kidney of rat 9L cells implanted Fischer rat at 15 to 30 uCi, iv after 60 mins by gamma-counter", "type": "ADME, organism-based", "details": "in vivo, 1 h", "summary_of_the_method": "as §1"}, "Brain [22]": {"test_system": "Brain", "test": "Biodistribution in brain of rat 9L cells implanted Fischer rat at 15 to 30 uCi, iv after 60 mins by gamma-counter", "type": "ADME, organism-based", "details": "in vivo, 1 h", "summary_of_the_method": "as §1"}, "Spleen [23]": {"test_system": "Spleen", "test": "Biodistribution in spleen of rat 9L cells implanted Fischer rat at 15 to 30 uCi, iv after 30 mins by gamma-counter", "type": "ADME, organism-based", "details": "in vivo, 0.5 h", "summary_of_the_method": "as §1"}, "Liver [24]": {"test_system": "Liver", "test": "Biodistribution in liver of rat 9L cells implanted Fischer rat at 15 to 30 uCi, iv after 30 mins by gamma-counter", "type": "ADME, organism-based", "details": "in vivo, 0.5 h", "summary_of_the_method": "as §1"}}}
{"smiles": "N[C@]1(C(=O)O)C[C@H]([18F])C1", "values": [{"measurement": "Drug uptake", "setting": "Pancreas [1]", "value": 2.83, "unit": "% ID/g"}, {"measurement": "Drug uptake", "setting": "Blood [2]", "value": 0.26, "unit": "% ID/g"}, {"measurement": "Drug uptake", "setting": "Lung [3]", "value": 0.42, "unit": "% ID/g"}, {"measurement": "Drug uptake", "setting": "[4]", "value": 1.4, "unit": "% ID/g"}, {"measurement": "Drug uptake", "setting": "Muscle tissue [5]", "value": 0.35, "unit": "% ID/g"}, {"measurement": "Drug uptake", "setting": "[6]", "value": 2.1, "unit": "% ID/g"}, {"measurement": "Drug uptake", "setting": "Spleen [7]", "value": 0.4, "unit": "% ID/g"}, {"measurement": "Ratio", "setting": "[8]", "value": 7.2}, {"measurement": "Drug uptake", "setting": "9L", "value": 15.8, "unit": "%ID"}, {"measurement": "Ratio", "setting": "[9]", "value": 7.6}, {"measurement": "Drug uptake", "setting": "Brain [10]", "value": 0.18, "unit": "% ID/g"}, {"measurement": "Drug uptake", "setting": "Liver [11]", "value": 0.41, "unit": "% ID/g"}, {"measurement": "Drug uptake", "setting": "Kidney [12]", "value": 0.76, "unit": "% ID/g"}, {"measurement": "Drug uptake", "setting": "Bone [13]", "value": 0.28, "unit": "% ID/g"}, {"measurement": "Drug uptake", "setting": "Heart", "value": 0.38, "unit": "% ID/g"}, {"measurement": "Drug uptake", "setting": "Muscle tissue [14]", "value": 0.39, "unit": "% ID/g"}, {"measurement": "Drug uptake", "setting": "Pancreas [15]", "value": 3.36, "unit": "% ID/g"}, {"measurement": "Drug uptake", "setting": "Lung [16]", "value": 0.57, "unit": "% ID/g"}, {"measurement": "Drug uptake", "setting": "Lung [17]", "value": 0.4, "unit": "% ID/g"}, {"measurement": "Drug uptake", "setting": "Blood [18]", "value": 0.36, "unit": "% ID/g"}, {"measurement": "Drug uptake", "setting": "Kidney [19]", "value": 0.8, "unit": "% ID/g"}, {"measurement": "Drug uptake", "setting": "Bone [20]", "value": 0.25, "unit": "% ID/g"}, {"measurement": "Drug uptake", "setting": "Kidney [21]", "value": 0.7, "unit": "% ID/g"}, {"measurement": "Drug uptake", "setting": "Brain [22]", "value": 0.2, "unit": "% ID/g"}, {"measurement": "Drug uptake", "setting": "Spleen [23]", "value": 0.61, "unit": "% ID/g"}, {"measurement": "Drug uptake", "setting": "Liver [24]", "value": 0.6, "unit": "% ID/g"}]}
